Assay results as given in ChEMBL document CHEMBL4007430, “Synthesis and Cytostatic and Antiviral Profiling of Thieno-Fused 7-Deazapurine Ribonucleosides” (J Med Chem, 2017).

Tests used:
[1] = test system: Hepatitis C virus; test: Anti-HCV activity against Hepatitis C virus genotype 1b infected in human Huh7 replicon cells after 96 hrs by luciferase reporter gene assay; type: functional, cell-based, Hepacivirus hominis; details: Huh-7, 96 h
[2] = test system: Hepatitis C virus; test: Anti-HCV activity against Hepatitis C virus genotype 2a infected in human Huh7 replicon cells after 96 hrs by luciferase reporter gene assay; type: functional, cell-based, Hepacivirus hominis; details: Huh-7, 96 h
[3] = test system: BJ; test: Cytotoxicity against human BJ cells assessed as cell growth inhibition after 72 hrs by MTS assay; type: cell-based
Procedure, shortened: (§1)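 Cells were exposed to compound for 3 days, then stained with MTS as a quantitative metabolic read-out. IC50 is the concentration that inhibits cell growth by 50%.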

[4] = test system: MRC5; test: Cytotoxicity against human MRC5 cells assessed as cell growth inhibition after 72 hrs by MTS assay; type: cell-based; details: MRC5, 72 h; procedure, shortened: as §1
[5] = Cytotoxicity against mrp-1/mdr-1 overexpressing human CEM-DNR-bulk cells assessed as cell growth inhibition after 72 hrs by MTS assay; type: functional, cell-based
Procedure, shortened: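 Cells were exposed to compound for 3 days, then stained with MTS as a quantitative metabolic read-out.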

[6] = test system: HCT-116; test: Cytotoxicity against human HCT116 cells assessed as cell growth inhibition after 72 hrs by MTS assay; type: functional, cell-based; details: HCT-116, 72 h; procedure, shortened: as §1
[7] = test system: HCT-116; test: Cytotoxicity against p53 deficient human HCT116 cells assessed as cell growth inhibition after 72 hrs by MTS assay; type: functional, cell-based; details: HCT-116, 72 h; procedure, shortened: as §1
[8] = test system: K562; test: Cytotoxicity against human K562 cells assessed as cell growth inhibition after 72 hrs by MTS assay; type: functional, cell-based; details: K562, 72 h; procedure, shortened: as §1
[9] = Cytotoxicity against human K562-TAX cells assessed as cell growth inhibition after 72 hrs by MTS assay; type: functional, cell-based; procedure, shortened: as §1
[10] = test system: U2OS; test: Cytotoxicity against human U2OS cells assessed as cell growth inhibition after 72 hrs by MTS assay; type: functional, cell-based
[11] = test system: HL-60; test: Cytotoxicity against human HL60 cells assessed as reduction in cell viability after 72 hrs by XTT assay; type: functional, cell-based; details: HL-60, 72 h
Procedure, shortened: (§2)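 Cells were incubated with compound for 3 days. Viability was then measured with the XTT tetrazolium assay.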

[12] = test system: HepG2; test: Cytotoxicity against human HepG2 cells assessed as reduction in cell viability after 72 hrs by XTT assay; type: functional, cell-based; details: HepG2, 72 h; procedure, shortened: as §2
[13] = test system: HeLa S3; test: Cytotoxicity against human HeLaS3 cells assessed as reduction in cell viability after 72 hrs by XTT assay; type: functional, cell-based; details: HeLa S3, 72 h; procedure, shortened: as §2
[14] = test system: A549; test: Cytotoxicity against human A549 cells assessed as cell growth inhibition after 72 hrs by MTS assay; type: functional, cell-based; details: A549, 72 h; procedure, shortened: as §1
[15] = test system: CCRF-CEM; test: Induction of apoptosis in human CCRF-CEM cells assessed as accumulation at subG1 phase at IC50 after 24 hrs by propidium iodide staining-based flow cytometric analysis (reference value: 2.32%); type: functional
[16] = test system: CCRF-CEM; test: Induction of apoptosis in human CCRF-CEM cells assessed as accumulation at subG1 phase at 5 times IC50 after 24 hrs by propidium iodide staining-based flow cytometric analysis (reference value: 2.32%); type: functional
[17] = test system: CCRF-CEM; test: Cell cycle arrest in human CCRF-CEM cells assessed as accumulation at G0/G1 phase at IC50 after 24 hrs by propidium iodide staining-based flow cytometric analysis (reference value: 41.11%); type: functional
[18] = test system: CCRF-CEM; test: Cell cycle arrest in human CCRF-CEM cells assessed as accumulation at G0/G1 phase at 5 times IC50 after 24 hrs by propidium iodide staining-based flow cytometric analysis (reference value: 41.11%); type: functional
[19] = test system: CCRF-CEM; test: Cell cycle arrest in human CCRF-CEM cells assessed as accumulation at S phase at IC50 after 24 hrs by propidium iodide staining-based flow cytometric analysis (reference value: 44.20%); type: functional
[20] = test system: CCRF-CEM; test: Cell cycle arrest in human CCRF-CEM cells assessed as accumulation at S phase at 5 times IC50 after 24 hrs by propidium iodide staining-based flow cytometric analysis (reference value: 44.20%); type: functional
[21] = test system: CCRF-CEM; test: Cell cycle arrest in human CCRF-CEM cells assessed as accumulation at G2/M phase at IC50 after 24 hrs by propidium iodide staining-based flow cytometric analysis (reference value: 14.70%); type: functional
[22] = test system: CCRF-CEM; test: Cell cycle arrest in human CCRF-CEM cells assessed as accumulation at G2/M phase at 5 times IC50 after 24 hrs by propidium iodide staining-based flow cytometric analysis (reference value: 14.70%); type: functional
[23] = test system: CCRF-CEM; test: Inhibition of mitosis in human CCRF-CEM cells assessed as pH3Ser10 positive cells at IC50 after 24 hrs by flow cytometric analysis (reference value: 1.74%); type: functional
[24] = test system: CCRF-CEM; test: Inhibition of mitosis in human CCRF-CEM cells assessed as pH3Ser10 positive cells at 5 times IC50 after 24 hrs by flow cytometric analysis (reference value: 1.74%); type: functional
[25] = test system: CCRF-CEM; test: Inhibition of mitosis in human CCRF-CEM cells assessed as pH3Ser10 positive cells after 24 hrs by flow cytometric analysis; type: functional, cell-based
[26] = test system: CCRF-CEM; test: Inhibition of DNA synthesis in human CCRF-CEM cells assessed as decrease in BrdU incorporation by measuring synthesized DNA levels at IC50 after 24 hrs by propidium iodide staining-based flow cytometric analysis (reference value: 52.66%); type: functional
[27] = test system: CCRF-CEM; test: Inhibition of DNA synthesis in human CCRF-CEM cells assessed as decrease in BrdU incorporation by measuring synthesized DNA levels at 5 times IC50 after 24 hrs by propidium iodide staining-based flow cytometric analysis (reference value: 52.66%); type: functional
[28] = test system: CCRF-CEM; test: Inhibition of RNA synthesis in human CCRF-CEM cells assessed as decrease in BrU incorporation by measuring synthesized RNA levels at IC50 after 24 hrs by propidium iodide staining-based flow cytometric method (reference value: 53.09%); type: functional
[29] = test system: CCRF-CEM; test: Inhibition of RNA synthesis in human CCRF-CEM cells assessed as decrease in BrU incorporation by measuring synthesized RNA levels at 5 times IC50 after 24 hrs by propidium iodide staining-based flow cytometric method (reference value: 53.09%); type: functional
[30] = Cytotoxicity against human HuH7 cells; type: cell-based, Huh-7
[31] = test system: CCRF-CEM; test: Cytotoxicity against human CCRF-CEM cells assessed as cell growth inhibition after 72 hrs by MTS assay
[32] = Drug level in human HCT116 cells at 1 umol/L measured per 5 x 10^5 cells after 1 hr by UPLC-MS/MS analysis; type: ADME, cell-based; details: hct-116, 1 h, 1 µM
[33] = Drug level in human BJ cells at 1 umol/L measured per 5 x 10^5 cells after 3 hrs by UPLC-MS/MS analysis; type: ADME, cell-based; details: 1 µM
[34] = Drug level in human HCT116 cells at 1 umol/L measured per 5 x 10^5 cells after 3 hrs by UPLC-MS/MS analysis; type: ADME, cell-based; details: hct-116, 3 h, 1 µM
[35] = Drug level in human BJ cells at 10 umol/L measured per 5 x 10^5 cells after 1 hr by UPLC-MS/MS analysis; type: ADME, cell-based; details: 10 µM
[36] = Drug level in human HCT116 cells at 10 umol/L measured per 5 x 10^5 cells after 1 hr by UPLC-MS/MS analysis; type: ADME, cell-based; details: hct-116, 1 h, 10 µM
[37] = Drug level in human BJ cells at 10 umol/L measured per 5 x 10^5 cells after 3 hrs by UPLC-MS/MS analysis; type: ADME, cell-based; details: 10 µM
[38] = Drug level in human HCT116 cells at 10 umol/L measured per 5 x 10^5 cells after 3 hrs by UPLC-MS/MS analysis; type: ADME, cell-based; details: hct-116, 3 h, 10 µM

Compound	EC50 [1] [nM]	EC50 [2] [nM]	IC50 [3] [nM]	IC50 [4] [nM]	IC50 [5] [nM]	IC50 [6] [nM]	IC50 [7] [nM]	IC50 [8] [nM]	IC50 [9] [nM]	IC50 [10] [nM]	IC50 [11] [nM]	IC50 [12] [nM]	IC50 [13] [nM]	IC50 [14] [nM]	Activity [15] [%]	Activity [16] [%]	Activity [17] [%]	Activity [18] [%]	CC50 [30] [nM]	IC50 [31] [nM]	also measured
COc1ncnc2c1c1sccc1n2[C@@H]1O[C@H](CO)[C@@H](O)[C@H]1O	950	15000	400	25200	61800	130	130	200	4050	460	110	150	900	220	11.17	17.46	34.35	18.67	13900 to 29200	130	Activity [19]: 50.91%; Activity [20]: 75.47%; Activity [21]: 14.73%; Activity [22]: 5.86%; pH3Ser10+ cells (%) [23]: 1.07%; pH3Ser10+ cells (%) [24]: 0.41%; Activity [25]: Dose-dependent effect; BrdU+ cells (%) [26]: 56%; BrdU+ cells (%) [27]: 63.58%; BrU+ cells (%) [28]: 34.93%; BrU+ cells (%) [29]: 26.27%
OC[C@H]1O[C@@H](n2c3ncnc(-c4cc5ccccc5o4)c3c3ccsc32)[C@H](O)[C@@H]1O	2050	14100	36800	37500	20600	47100	> 50000	29700	14900	33100	> 50000	> 50000	> 50000	> 50000					> 44400	15900	
Cc1ncnc2c1c1ccsc1n2[C@@H]1O[C@H](CO)[C@@H](O)[C@H]1O	60	240	> 50000	> 50000	33900	400	330	460	47600	560	370	470	570	720	2.35	3.83	40.67	35.09	> 44400	30	Activity [19]: 45.57%; Activity [20]: 51.16%; Activity [21]: 13.76%; Activity [22]: 13.74%; pH3Ser10+ cells (%) [23]: 1.37%; pH3Ser10+ cells (%) [24]: 1.37%; Activity [25]: Dose-dependent effect; BrdU+ cells (%) [26]: 54.48%; BrdU+ cells (%) [27]: 54.08%; BrU+ cells (%) [28]: 38.29%; BrU+ cells (%) [29]: 18.84%
COc1ncnc2c1c1ccsc1n2[C@@H]1O[C@H](CO)[C@@H](O)[C@H]1O	230	400	7490	> 50000	> 50000	610	640	1060	11100	930	570	1330	230	1230	2.55	11.22	35.73	23.76	> 44400	220	Activity [19]: 45.01%; Activity [20]: 63.97%; Activity [21]: 19.25%; Activity [22]: 12.27%; pH3Ser10+ cells (%) [23]: 1.17%; pH3Ser10+ cells (%) [24]: 0.38%; Activity [25]: Dose-dependent effect; BrdU+ cells (%) [26]: 62.59%; BrdU+ cells (%) [27]: 55.12%; BrU+ cells (%) [28]: 28.75%; BrU+ cells (%) [29]: 8.31%
OC[C@H]1O[C@@H](n2c3ccsc3c3c(-c4cc5ccccc5o4)ncnc32)[C@H](O)[C@@H]1O	2100	13900	23000	32600	14400	16200	12400	15400	17900	18500	2380	4280	24300	21200					19600 to 26600	6860	
Cc1ncnc2c1c1sccc1n2[C@@H]1O[C@H](CO)[C@@H](O)[C@H]1O	110	60	150	1660	> 50000	50	70	140	720	200	210	440	720	210	13.5	16.72	29.74	28.72	> 44400	20	Activity [19]: 57.85%; Activity [20]: 56.18%; Activity [21]: 12.41%; Activity [22]: 15.1%; pH3Ser10+ cells (%) [23]: 0.89%; pH3Ser10+ cells (%) [24]: 3.55%; Activity [25]: Dose-dependent effect; BrdU+ cells (%) [26]: 50.76%; BrdU+ cells (%) [27]: 60.89%; BrU+ cells (%) [28]: 33.92%; BrU+ cells (%) [29]: 47.83%
CSc1ncnc2c1c1ccsc1n2[C@@H]1O[C@H](CO)[C@@H](O)[C@H]1O	130	800	6900	46000	> 50000	200	270	510	> 50000	350	860	680	300	800	2.79	3.53	40.36	33.16	> 44400	200	Activity [19]: 47.81%; Activity [20]: 53.26%; Activity [21]: 11.83%; Activity [22]: 13.58%; pH3Ser10+ cells (%) [23]: 1.36%; pH3Ser10+ cells (%) [24]: 1.13%; Activity [25]: Dose-dependent effect; BrdU+ cells (%) [26]: 52.99%; BrdU+ cells (%) [27]: 56.64%; BrU+ cells (%) [28]: 37.25%; BrU+ cells (%) [29]: 23.92%; Drug uptake [32]: 278.5 pmol; Drug uptake [33]: 253.6 pmol; Drug uptake [34]: 293.6 pmol; Drug uptake [35]: 331.6 pmol; Drug uptake [36]: 320.7 pmol; Drug uptake [37]: 633.7 pmol; Drug uptake [38]: 444 pmol
